Here are results for 59 molecules from ChEMBL document CHEMBL4041496, “Natural-Based Indirubins Display Potent Cytotoxicity toward Wild-Type and T315I-Resistant Leukemia Cell Lines” (J Nat Prod, 2016).

The test system of experiment [1] is KCL-22. The experiment can be described thus: Cytotoxicity against human KCL22 cells assessed as reduction in cell viability at 1 uM after 48 hrs by MTS assay. Format: functional, cell-based. An outline of the steps: (§1)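 Single-concentration screen: KCL-22 cells, or KCL-22 cells expressing T315I mutant Bcr-Abl, grown in RPMI-1640 with 10% FBS. Cells were seeded at 10 000/well, held overnight at 37 °C in 5% CO2, then exposed to 1 μM compound for 48 h, with DMSO as vehicle control. Viability was read by MTS tetrazolium-to-formazan conversion, absorbance 490 nm, in triplicate.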

The test system of experiment [2] is KCL-22. The experiment can be described thus: Cytotoxicity against human KCL22 cells harboring ABL1 T315I mutant assessed as reduction in cell viability at 1 uM after 48 hrs by MTS assay. Format: functional, cell-based. A digest of the protocol:
as §1

Molecules are shown by their SMILES. Activity calls are given as the source filed them. No rule for the calls is given here.

Regarding `O=C1Nc2c(Br)cccc2/C1=C1/Nc2ccc(C(=O)O)cc2/C1=N\OCCN1CCNCC1`, the outcome in the experiment on KCL-22 [1] and with KCL-22 [2] was inactive.

As to `O=C1Nc2c(cccc2C(F)(F)F)/C1=C1/Nc2ccccc2/C1=N\OCCN1CCNCC1`, the outcome in the experiment on KCL-22 [1] and in the experiment on KCL-22 [2] was inactive.

Consider `O=C1Nc2c(Br)cccc2/C1=C1/Nc2ccc(-c3nnn[nH]3)cc2C1=O`, for which the result with KCL-22 [1] and in the experiment with KCL-22 [2] was inactive.

Consider `COC(=O)c1ccc2c(c1)N/C(=C1\C(=O)Nc3c(Br)cccc31)C2=O`, for which the outcome in the experiment with KCL-22 [1] and with KCL-22 [2] was inactive.

In the case of `COC(=O)c1ccc2c(c1)NC(=C1\C(=O)Nc3c1cccc3C(F)(F)F)/C2=N/O`, the result with KCL-22 [1] and with KCL-22 [2] was inactive.

Take `O=C1Nc2c(cccc2C(F)(F)F)/C1=C1/Nc2ccc(C(=O)O)cc2/C1=N\O`: the outcome with KCL-22 [1] and in the experiment with KCL-22 [2] was inactive.

As for `Cc1cc2c(cc1Br)NC(=O)/C2=C1\Nc2ccccc2C1=O`, the outcome with KCL-22 [1] and in the experiment on KCL-22 [2] was inactive.

For the molecule `CN1C(=O)/C(=C2\Nc3ccccc3\C2=N/O)c2cccc(I)c21`, the outcome in the experiment on KCL-22 [1] and with KCL-22 [2] was inactive.

In the case of `COC(=O)c1ccc2c(c1)C(=O)/C(=C1/C(=O)Nc3c(Br)cccc31)N2`, the result with KCL-22 [1] and in the experiment on KCL-22 [2] was inactive.

As to `O=C1Nc2c(cccc2C(F)(F)F)/C1=C1/Nc2ccc(-c3nnn[nH]3)cc2C1=O`, the outcome in the experiment on KCL-22 [1] and in the experiment with KCL-22 [2] was inactive.

On to `O=C1Nc2c(Br)cccc2/C1=C1/Nc2ccc(C(=O)O)cc2/C1=N\O`, for which the result in the experiment with KCL-22 [1] and in the experiment with KCL-22 [2] was inactive.

As to `COC(=O)c1ccc2c(c1)C(=N\O)/C(=C1/C(=O)Nc3c1cccc3C(F)(F)F)N2`, the result with KCL-22 [1] and in the experiment with KCL-22 [2] was inactive.

On to `N#Cc1ccc2c(c1)C(=O)/C(=C1/C(=O)Nc3c1cccc3C(F)(F)F)N2`, for which the result in the experiment on KCL-22 [1] and with KCL-22 [2] was inactive.

As for `O=C1Nc2c(Br)cccc2/C1=C1/Nc2ccc(/C=N/O)cc2/C1=N\O`, the outcome in the experiment on KCL-22 [1] and with KCL-22 [2] was inactive.

Regarding `O=C1Nc2c(cccc2C(F)(F)F)/C1=C1/Nc2cc(C(=O)O)ccc2/C1=N\O`, the outcome in the experiment on KCL-22 [1] and with KCL-22 [2] was inactive.

On to `O=C1Nc2c(Cl)cccc2/C1=C1/Nc2ccccc2C1=O`, for which the result in the experiment with KCL-22 [1] and in the experiment on KCL-22 [2] was inactive.

As to `O=C1Nc2c(Br)cccc2/C1=C1/Nc2ccc(/C=N/O)cc2C1=O`, the result in the experiment on KCL-22 [1] and with KCL-22 [2] was inactive.

Regarding `Nc1cc2c(cc1Br)NC(=O)/C2=C1\Nc2ccccc2\C1=N/O`, the result in the experiment with KCL-22 [1] and with KCL-22 [2] was inactive.

With `CC(=O)O/N=C1/C(=C2/C(=O)N(C(C)=O)c3cc(Br)c([N+](=O)[O-])cc32)Nc2ccccc21`, the result in the experiment on KCL-22 [1] and with KCL-22 [2] was inactive.

For the molecule `CC(=O)O/N=C1/C(=C2/C(=O)Nc3cc(Br)c([N+](=O)[O-])cc32)Nc2ccccc21`, the outcome with KCL-22 [1] and in the experiment with KCL-22 [2] was inactive.

Consider `O=C1Nc2cc(Br)c([N+](=O)[O-])cc2/C1=C1/Nc2ccccc2/C1=N\O`, for which the result in the experiment on KCL-22 [1] and with KCL-22 [2] was inactive.

On to `CN1C(=O)/C(=C2\Nc3ccccc3C2=O)c2cccc(I)c21`, for which the outcome in the experiment on KCL-22 [1] and with KCL-22 [2] was inactive.

As for `O=C1Nc2c(cccc2C(F)(F)F)/C1=C1/Nc2ccccc2/C1=N\OCCN1CCN(CCO)CC1`, the result in the experiment on KCL-22 [1] and in the experiment with KCL-22 [2] was inactive.

With `O=C1Nc2c(Br)cccc2/C1=C1/Nc2ccccc2C1=O`, the outcome in the experiment on KCL-22 [1] and in the experiment on KCL-22 [2] was inactive.

On to `O=C1Nc2ccccc2/C1=C1/Nc2ccccc2/C1=N\O`, for which the result in the experiment with KCL-22 [1] and in the experiment on KCL-22 [2] was inactive.

Consider `COC(=O)c1ccc2c(c1)C(=N\OCCN1CCNCC1)/C(=C1/C(=O)Nc3c(Br)cccc31)N2`, for which the result in the experiment on KCL-22 [1] and with KCL-22 [2] was inactive.

Take `O=C1Nc2c(Cl)cccc2/C1=C1/Nc2ccccc2/C1=N\O`: the result in the experiment with KCL-22 [1] and in the experiment on KCL-22 [2] was inactive.

With `O=C1Nc2c(cccc2C(F)(F)F)/C1=C1/Nc2ccc(-c3nnn[nH]3)cc2/C1=N\O`, the outcome in the experiment on KCL-22 [1] and in the experiment on KCL-22 [2] was inactive.

In the case of `CN1C(=O)/C(=C2\Nc3ccccc3\C2=N/O)c2cccc(Br)c21`, the result in the experiment on KCL-22 [1] and in the experiment on KCL-22 [2] was inactive.

In the case of `O=C1Nc2c(cccc2C(F)(F)F)/C1=C1/Nc2cc(C(=O)O)ccc2/C1=N\OCCN1CCNCC1`, the outcome in the experiment with KCL-22 [1] and in the experiment with KCL-22 [2] was inactive.

For the molecule `O=C1Nc2c(F)cccc2/C1=C1/Nc2ccccc2/C1=N\O`, the result in the experiment with KCL-22 [1] and with KCL-22 [2] was inactive.

Turning to `O=C1Nc2ccccc2/C1=C1/Nc2ccccc2C1=O`, the outcome with KCL-22 [1] and in the experiment on KCL-22 [2] was inactive.

Take `COC(=O)c1ccc2c(c1)N/C(=C1\C(=O)Nc3c1cccc3C(F)(F)F)C2=O`: the outcome with KCL-22 [1] and with KCL-22 [2] was inactive.

In the case of `CC(=O)O/N=C1/C(=C2/C(=O)Nc3cc(Br)c(C)cc32)Nc2ccccc21`, the outcome in the experiment on KCL-22 [1] and in the experiment with KCL-22 [2] was inactive.

With `COC(=O)c1ccc2c(c1)NC(=C1\C(=O)Nc3c1cccc3C(F)(F)F)/C2=N/OCCN1CCNCC1`, the outcome with KCL-22 [1] and in the experiment with KCL-22 [2] was inactive.

Consider `O=C1Nc2c(I)cccc2/C1=C1/Nc2ccccc2C1=O`, for which the result in the experiment with KCL-22 [1] and in the experiment with KCL-22 [2] was inactive.

Consider `O=C1Nc2c(Br)cccc2/C1=C1/Nc2cc(C(=O)O)ccc2/C1=N\OCCN1CCNCC1`, for which the outcome with KCL-22 [1] and in the experiment with KCL-22 [2] was inactive.

For the molecule `O=C1Nc2c(F)cccc2/C1=C1/Nc2ccccc2C1=O`, the outcome in the experiment with KCL-22 [1] and in the experiment on KCL-22 [2] was inactive.

On to `O=C1Nc2c(Br)cccc2/C1=C1/Nc2ccc(-c3nnn[nH]3)cc2/C1=N\O`, for which the result in the experiment with KCL-22 [1] and in the experiment on KCL-22 [2] was inactive.

For `COC(=O)c1ccc2c(c1)C(=O)/C(=C1/C(=O)N(C)c3c(Br)cccc31)N2`, the result in the experiment on KCL-22 [1] and with KCL-22 [2] was inactive.

Take `O=C1Nc2c(I)cccc2/C1=C1/Nc2ccccc2/C1=N\O`: the outcome in the experiment on KCL-22 [1] and in the experiment on KCL-22 [2] was inactive.

For the molecule `COC(=O)c1ccc2c(c1)C(=N\O)/C(=C1/C(=O)Nc3c(Br)cccc31)N2`, the outcome in the experiment on KCL-22 [1] and in the experiment with KCL-22 [2] was inactive.

As for `O=C1Nc2c(Br)cccc2/C1=C1/Nc2ccccc2/C1=N\OCCN1CCNCC1`, the outcome in the experiment on KCL-22 [1] and in the experiment with KCL-22 [2] was inactive.

Turning to `CCN(CC)CCO/N=C1/C(=C2/C(=O)Nc3c(Br)cccc32)Nc2ccccc21`, the outcome in the experiment on KCL-22 [1] and in the experiment on KCL-22 [2] was inactive.

Consider `O=C1Nc2cc(Cl)c(Cl)cc2/C1=C1/Nc2ccccc2C1=O`, for which the result with KCL-22 [1] and in the experiment with KCL-22 [2] was inactive.

For the molecule `COC(=O)c1ccc2c(c1)C(=N\OCCN1CCNCC1)/C(=C1/C(=O)Nc3c1cccc3C(F)(F)F)N2`, the outcome with KCL-22 [1] and with KCL-22 [2] was inactive.

On to `O=C1Nc2cc(Br)c([N+](=O)[O-])cc2/C1=C1/Nc2ccccc2C1=O`, for which the outcome with KCL-22 [1] and in the experiment with KCL-22 [2] was inactive.

For `CN1C(=O)/C(=C2\Nc3ccccc3\C2=N/OCCN2CCNCC2)c2cccc(Br)c21`, the result with KCL-22 [1] and in the experiment with KCL-22 [2] was inactive.

As to `O=C1Nc2ccccc2/C1=C1/Nc2cc(Br)ccc2C1=O`, the result in the experiment with KCL-22 [1] and in the experiment on KCL-22 [2] was inactive.

As to `O=C1Nc2c(Br)cccc2/C1=C1/Nc2cc(C(=O)O)ccc2/C1=N\O`, the result in the experiment with KCL-22 [1] and in the experiment with KCL-22 [2] was inactive.

Turning to `O=C1Nc2c(Br)cccc2/C1=C1/Nc2ccccc2/C1=N\O`, the outcome with KCL-22 [1] and in the experiment with KCL-22 [2] was inactive.

As for `CN1C(=O)/C(=C2\Nc3ccccc3C2=O)c2cccc(Cl)c21`, the result in the experiment with KCL-22 [1] and with KCL-22 [2] was inactive.

As for `O=C1Nc2c(cccc2C(F)(F)F)/C1=C1/Nc2ccccc2C1=O`, the result with KCL-22 [1] and in the experiment with KCL-22 [2] was inactive.

In the case of `O=C1Nc2c(cccc2C(F)(F)F)/C1=C1/Nc2ccccc2/C1=N\O`, the result with KCL-22 [1] and in the experiment on KCL-22 [2] was inactive.

Turning to `O=C1Nc2c(cccc2C(F)(F)F)/C1=C1/Nc2ccc(C(=O)O)cc2/C1=N\OCCN1CCNCC1`, the result in the experiment on KCL-22 [1] and in the experiment on KCL-22 [2] was inactive.

In the case of `CN1C(=O)/C(=C2\Nc3ccccc3\C2=N/O)c2cccc(Cl)c21`, the result in the experiment on KCL-22 [1] and with KCL-22 [2] was inactive.

Consider `O=C1Nc2ccccc2/C1=C1/Nc2cc(Br)ccc2/C1=N\O`, for which the outcome in the experiment on KCL-22 [1] and in the experiment on KCL-22 [2] was inactive.

Take `N#Cc1ccc2c(c1)C(=N\O)/C(=C1/C(=O)Nc3c1cccc3C(F)(F)F)N2`: the result in the experiment on KCL-22 [1] and with KCL-22 [2] was inactive.

As to `COC(=O)c1ccc2c(c1)C(=O)/C(=C1/C(=O)Nc3c1cccc3C(F)(F)F)N2`, the result with KCL-22 [1] and with KCL-22 [2] was inactive.
